The source of these data is ChEMBL document CHEMBL4765291, “Design, synthesis and biological evaluation of novel 3,4-dihydro-2(1H)-quinolinone derivatives as potential chitin synthase inhibitors and antifungal agents” (Eur J Med Chem, 2020).

In one assay the test system is Candida tropicalis. Nature of the assay: Inhibition of Candida tropicalis ATCC 750 chitin synthase at 300 ug/ml using UDP-GlcNAc as substrate relative to control. Particulars: dose 300.0 µg/ml. In a few lines: (§1)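 Chitin synthase prepared from C. tropicalis ATCC 750 by low- and high-speed centrifugation. DMSO stocks (10 mg/mL) diluted in 50 mM Tris-HCl pH 7.5; test concentrations 300–9.375 µg/mL. Chitin synthesized in WGA-coated wells, bound with WGA-HRP, washed, developed with TMB/H2O2, stopped with 2 M H2SO4, OD read. Duplicate; polyoxin B positive control.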

Assay [1] has as its system Candida albicans. Nature of the assay: Antifungal activity against Candida albicans ATCC 90023 incubated for 48 hrs by two-fold broth dilution analysis. The format is functional. In outline: (§2)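 Stock solutions in DMSO, diluted to 0.25–512 µg/mL; two-fold serial broth dilution in 96-well plates. Fungi grown on modified Sabouraud chloramphenicol agar (1% peptone, 2% glucose, […]). Incubated 48 h at 37 °C, then MIC (µg/mL) recorded. Fluconazole and polyoxin B as positive controls; each group tested in triplicate.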
(Dilution methods test growth across graded concentrations, often in twofold steps.)

In a further assay the test system is Cryptococcus neoformans. Put plainly: Antifungal activity against Cryptococcus neoformans ATCC 32719 incubated for 48 hrs by two-fold broth dilution analysis. The format is functional. In a few lines:
as §2

The next assay relates to Aspergillus flavus. Nature of the assay: Antifungal activity against Aspergillus flavus ATCC 16870 incubated for 48 hrs by two-fold broth dilution analysis. The format is functional. In outline:
as §2

Assay [2] has as its system Staphylococcus aureus. Put plainly: Antibacterial activity against methicillin-resistant Staphylococcus aureus N. 315. The format is functional. In a few lines:
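Two-fold serial broth dilution in 96-well plates per national clinical standard; beef extract peptone medium (1% peptone, 0.3% beef extract, 0.5% NaCl, […]). Compounds from DMSO stock diluted to test concentrations; incubation 18–24 h. MIC recorded; each group tested independently in triplicate.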

Assay [3] deals with Candida albicans. Put plainly: Antifungal activity against Candida albicans ATCC 76615 incubated for 48 hrs by two-fold broth dilution analysis. The format is functional. In a few lines:
as §2

Another assay deals with Aspergillus fumigatus. Put plainly: Antifungal activity against Aspergillus fumigatus GIMCC 3.19 incubated for 48 hrs by two-fold broth dilution analysis. The format is functional. In outline:
as §2

Assay [4] concerns Staphylococcus aureus. Nature of the assay: Antibacterial activity against Staphylococcus aureus ATCC 25923. The format is functional. In outline: (§3)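 Two-fold serial broth dilution in 96-well plates following National Committee standards; compounds tested at different concentrations. Medium: beef extract peptone (1% peptone, 0.3% beef extract, 0.5% NaCl). Incubation 18–24 h. MIC recorded; streptomycin and norfloxacin as control drugs; each group tested in triplicate.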

The test system of a further assay is Bacillus subtilis. Nature of the assay: Antibacterial activity against Bacillus subtilis ATCC 6633. The format is functional. In a few lines:
as §3

The test system of the next assay is Pseudomonas aeruginosa. Put plainly: Antibacterial activity against Pseudomonas aeruginosa ATCC 9027. The format is functional. In a few lines:
as §3

The next assay concerns Proteus vulgaris. Nature of the assay: Antibacterial activity against Bacillus proteus ATCC 8427. The format is functional. In outline: as §3
Another assay relates to Escherichia coli. Nature of the assay: Antibacterial activity against Escherichia coli JM 109.
A short description of assay [5]: Inhibition of Candida tropicalis ATCC 750 chitin synthase using UDP-GlcNAc as substrate. In outline: as §1

Broadly, the inhibition is the drop in the measured response relative to a control, in per cent. Read a low inhibition as a response near the control. The term MIC denotes the lowest concentration that inhibits growth of the organism. For orientation: IC50 means the concentration that inhibits the measured activity by half. A lower IC50 goes with higher potency.

≈ marks a conversion by molar mass, not a printed value.

The compound `O=C(/C=C/C(=O)NC1Cc2ccccc2NC1=O)Nc1ccccc1Cl` (stereo unspecified) registered an inhibition in the assay on Candida tropicalis of 46.7%. Also, the MIC against Candida albicans [1] worked out at 2 µg/mL (≈ 5.41 µM); with Cryptococcus neoformans, 16 µg/mL (≈ 43.3 µM); against Aspergillus flavus it was 8 µg/mL (≈ 21.6 µM); in the assay with Staphylococcus aureus [2], 512 µg/mL (≈ 1380 µM); in the assay with Candida albicans [3], 4 µg/mL (≈ 10.8 µM); against Aspergillus fumigatus, 8 µg/mL (≈ 21.6 µM). The MIC against Staphylococcus aureus [4] is 128 µg/mL (≈ 346 µM); in the assay with Bacillus subtilis, 512 µg/mL (≈ 1380 µM); with Pseudomonas aeruginosa it was 256 µg/mL (≈ 692 µM); in the assay with Proteus vulgaris, 512 µg/mL (≈ 1380 µM); against Escherichia coli, 256 µg/mL (≈ 692 µM).

Take `NC(=O)OC[C@H](O)[C@@H](O)[C@H](N)C(=O)N[C@H](C(=O)O)[C@H]1O[C@@H](n2cc(CO)c(=O)[nH]c2=O)[C@H](O)[C@@H]1O` [POLYOXIN B]: in the assay on Candida tropicalis, the inhibition turned out to be 87.5%. Moreover, the half-maximal inhibitory concentration (IC50) in assay [5] is 90 µM. Moreover, the minimum inhibitory concentration (MIC) came to 4 µg/mL (≈ 7.88 µM) in the assay with Candida albicans [1]; 4 µg/mL (≈ 7.88 µM) in the assay with Cryptococcus neoformans; 4 µg/mL (≈ 7.88 µM) with Aspergillus flavus; 2 µg/mL (≈ 3.94 µM) in the assay on Candida albicans [3]; 2 µg/mL (≈ 3.94 µM) against Aspergillus fumigatus.

Turning to `O=C(/C=C/C(=O)NC1Cc2ccccc2NC1=O)Nc1ccccc1Br` (stereo unspecified), the inhibition in the assay on Candida tropicalis was 39.9%. The minimal inhibitory concentration (MIC) against Candida albicans [1] stood at 2 µg/mL (≈ 4.83 µM); against Cryptococcus neoformans, 32 µg/mL (≈ 77.2 µM); against Aspergillus flavus, 2 µg/mL (≈ 4.83 µM); against Staphylococcus aureus [2] it was 256 µg/mL (≈ 618 µM); against Candida albicans [3] it was 4 µg/mL (≈ 9.66 µM); with Aspergillus fumigatus, 8 µg/mL (≈ 19.3 µM). The MIC is 128 µg/mL (≈ 309 µM) against Staphylococcus aureus [4]; 512 µg/mL (≈ 1240 µM) in the assay with Bacillus subtilis; 512 µg/mL (≈ 1240 µM) in the assay with Pseudomonas aeruginosa; 512 µg/mL (≈ 1240 µM) in the assay on Proteus vulgaris; 512 µg/mL (≈ 1240 µM) with Escherichia coli.

Take `O=C(/C=C/C(=O)NC1Cc2ccccc2NC1=O)Nc1ccc(F)cc1` (stereo unspecified): the inhibition in the assay on Candida tropicalis came to 51.2%. Moreover, the IC50 in [5] is 340 µM. Further, the MIC with Candida albicans [1] was found to be 2 µg/mL (≈ 5.66 µM); with Cryptococcus neoformans, 8 µg/mL (≈ 22.6 µM); with Aspergillus flavus it was 8 µg/mL (≈ 22.6 µM); with Staphylococcus aureus [2], 512 µg/mL (≈ 1450 µM); with Candida albicans [3], 2 µg/mL (≈ 5.66 µM); in the assay on Aspergillus fumigatus it was 4 µg/mL (≈ 11.3 µM). Further, the MIC is 128 µg/mL (≈ 362 µM) in the assay with Staphylococcus aureus [4]; 512 µg/mL (≈ 1450 µM) in the assay on Bacillus subtilis; 256 µg/mL (≈ 724 µM) with Pseudomonas aeruginosa; 256 µg/mL (≈ 724 µM) with Proteus vulgaris; 256 µg/mL (≈ 724 µM) in the assay on Escherichia coli.

Regarding `O=C(/C=C/C(=O)NC1Cc2ccccc2NC1=O)Nc1ccc(Br)cc1` (stereo unspecified), the inhibition in the assay on Candida tropicalis was determined as 40.3%. The MIC against Candida albicans [1] amounted to 2 µg/mL (≈ 4.83 µM); against Cryptococcus neoformans, 16 µg/mL (≈ 38.6 µM); with Aspergillus flavus, 4 µg/mL (≈ 9.66 µM); with Staphylococcus aureus [2], 256 µg/mL (≈ 618 µM); in the assay on Candida albicans [3], 2 µg/mL (≈ 4.83 µM); against Aspergillus fumigatus, 4 µg/mL (≈ 9.66 µM). The MIC in the assay with Staphylococcus aureus [4] was determined as 128 µg/mL (≈ 309 µM); in the assay on Bacillus subtilis it was 512 µg/mL (≈ 1240 µM); in the assay on Pseudomonas aeruginosa, 512 µg/mL (≈ 1240 µM); in the assay on Proteus vulgaris it was 512 µg/mL (≈ 1240 µM); against Escherichia coli, 512 µg/mL (≈ 1240 µM).

With `O=C(/C=C/C(=O)NC1Cc2ccccc2NC1=O)Nc1ccccc1F` (stereo unspecified), in the assay on Candida tropicalis, the inhibition turned out to be 48.9%. Besides, the MIC in the assay with Candida albicans [1] was 4 µg/mL (≈ 11.3 µM); with Cryptococcus neoformans it was 16 µg/mL (≈ 45.3 µM); with Aspergillus flavus, 8 µg/mL (≈ 22.6 µM); against Staphylococcus aureus [2], 512 µg/mL (≈ 1450 µM); in the assay with Candida albicans [3], 8 µg/mL (≈ 22.6 µM); in the assay on Aspergillus fumigatus, 1 µg/mL (≈ 2.83 µM). In addition, the minimum inhibitory concentration (MIC) against Staphylococcus aureus [4] stood at 256 µg/mL (≈ 724 µM); against Bacillus subtilis, 256 µg/mL (≈ 724 µM); with Pseudomonas aeruginosa, 512 µg/mL (≈ 1450 µM); with Proteus vulgaris, 512 µg/mL (≈ 1450 µM); against Escherichia coli it was 512 µg/mL (≈ 1450 µM).

In the case of `OC(Cn1cncn1)(Cn1cncn1)c1ccc(F)cc1F` [FLUCONAZOLE], the MIC was determined as 1 µg/mL (≈ 3.27 µM) against Candida albicans [1]; 2 µg/mL (≈ 6.53 µM) in the assay on Cryptococcus neoformans; 2 µg/mL (≈ 6.53 µM) in the assay with Aspergillus flavus; 1 µg/mL (≈ 3.27 µM) against Candida albicans [3]; 2 µg/mL (≈ 6.53 µM) in the assay on Aspergillus fumigatus.

Consider `CCn1cc(C(=O)O)c(=O)c2cc(F)c(N3CCNCC3)cc21` [NORFLOXACIN], for which the MIC against Staphylococcus aureus [2] stood at 4 µg/mL (≈ 12.5 µM); against Staphylococcus aureus [4], 2 µg/mL (≈ 6.26 µM); against Bacillus subtilis it was 4 µg/mL (≈ 12.5 µM); in the assay with Pseudomonas aeruginosa it was 8 µg/mL (≈ 25.1 µM); against Proteus vulgaris, 2 µg/mL (≈ 6.26 µM); in the assay with Escherichia coli, 8 µg/mL (≈ 25.1 µM).

`O=C(/C=C/C(=O)NC1Cc2ccccc2NC1=O)Nc1ccccc1` (stereo unspecified) had an inhibition with Candida tropicalis of 35.7%. Also, the minimal inhibitory concentration (MIC) came to 2 µg/mL (≈ 5.96 µM) in the assay with Candida albicans [1]; 4 µg/mL (≈ 11.9 µM) with Cryptococcus neoformans; 4 µg/mL (≈ 11.9 µM) against Aspergillus flavus; 256 µg/mL (≈ 763 µM) with Staphylococcus aureus [2]; 4 µg/mL (≈ 11.9 µM) in the assay on Candida albicans [3]; 4 µg/mL (≈ 11.9 µM) in the assay on Aspergillus fumigatus. The minimum inhibitory concentration (MIC) with Staphylococcus aureus [4] is 256 µg/mL (≈ 763 µM); against Bacillus subtilis it was 256 µg/mL (≈ 763 µM); in the assay with Pseudomonas aeruginosa, 256 µg/mL (≈ 763 µM); against Proteus vulgaris it was 256 µg/mL (≈ 763 µM); against Escherichia coli it was 512 µg/mL (≈ 1530 µM).
